Source: ChEMBL document CHEMBL2331489, “Novel cinnoline-based inhibitors of LRRK2 kinase activity” (Bioorg Med Chem Lett, 2013)
The source made the active and inactive calls. No cut-off for these calls is given here.

Tests used:
[1] = target: T1, Leucine-rich repeat serine/threonine-protein kinase 2 (Homo sapiens, UniProt Q5S007, G2019S); test: Inhibition of GST-tagged LRRK2 G2019S mutant (970 to 2527 amino acid residues) (unknown origin) assessed as inhibition of biotinylated-LRRKtide phosphorylation by HTRF assay in presence of ATP
[2] = target: Leucine-rich repeat serine/threonine-protein kinase 2 (Homo sapiens, UniProt Q5S007); test: Inhibition of wild type GST-tagged LRRK2 (970 to 2527 amino acid residues) (unknown origin) assessed as inhibition of biotinylated-LRRKtide phosphorylation by HTRF assay in presence of ATP
[3] = target: T1, Leucine-rich repeat serine/threonine-protein kinase 2; test: Inhibition of LRRK2 G2019S mutant (unknown origin) transfected in HEK293 cells assessed as inhibition of S935 phosphorylation; assay type: cell-based
[4] = target: Platelet-derived growth factor receptor alpha (Homo sapiens, UniProt P16234); test: Inhibition of PDGFRalpha (unknown origin) by TR-FRET assay in presence of ATP
[5] = target: Macrophage colony-stimulating factor 1 receptor (Homo sapiens, UniProt P07333); test: Inhibition of CSF1R (unknown origin) by TR-FRET assay in presence of ATP
Brain = test: Drug uptake in Mdr1(a/b) knock out and P-gp competent FVB mouse brain at 1 mg/kg, iv at 5 mins; assay type: ADME, organism-based; set-up: dose 1 mg/kg, route intravenous; details: in vivo
Summary of the method: (§1)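 FVB mice, both Mdr1a/b (-/-) and P-gp-competent wild-type, were given a single 1 mg/kg IV dose. Brain and plasma concentrations were measured 5 min after dosing. Brain uptake was expressed as the brain-to-plasma concentration ratio (Kp). In vivo P-gp efflux was assessed by comparing the knockout and wild-type strains.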

[6] = target: ATP-dependent translocase ABCB1 (Homo sapiens, UniProt P08183); test: Inhibition of MDR1 (unknown origin) transfected in MDCK cells; assay type: cell-based
Mus musculus = test: Inhibition of P-gp in Mdr1(a/b) knock out and P-gp competent FVB mouse at 1 mg/kg, iv; assay type: functional, organism-based; set-up: dose 1 mg/kg; summary of the method: as §1
[7] = Ratio of drug level in brain to plasma in Mdr1(a/b) knock out and P-gp competent FVB mouse at 1 mg/kg, iv at 5 mins; assay type: ADME, organism-based; set-up: dose 1 mg/kg, route intravenous; details: read-out: BPR; summary of the method: as §1

T1 sequence (Q5S007 whole entry G2019S, the tested form may be a part): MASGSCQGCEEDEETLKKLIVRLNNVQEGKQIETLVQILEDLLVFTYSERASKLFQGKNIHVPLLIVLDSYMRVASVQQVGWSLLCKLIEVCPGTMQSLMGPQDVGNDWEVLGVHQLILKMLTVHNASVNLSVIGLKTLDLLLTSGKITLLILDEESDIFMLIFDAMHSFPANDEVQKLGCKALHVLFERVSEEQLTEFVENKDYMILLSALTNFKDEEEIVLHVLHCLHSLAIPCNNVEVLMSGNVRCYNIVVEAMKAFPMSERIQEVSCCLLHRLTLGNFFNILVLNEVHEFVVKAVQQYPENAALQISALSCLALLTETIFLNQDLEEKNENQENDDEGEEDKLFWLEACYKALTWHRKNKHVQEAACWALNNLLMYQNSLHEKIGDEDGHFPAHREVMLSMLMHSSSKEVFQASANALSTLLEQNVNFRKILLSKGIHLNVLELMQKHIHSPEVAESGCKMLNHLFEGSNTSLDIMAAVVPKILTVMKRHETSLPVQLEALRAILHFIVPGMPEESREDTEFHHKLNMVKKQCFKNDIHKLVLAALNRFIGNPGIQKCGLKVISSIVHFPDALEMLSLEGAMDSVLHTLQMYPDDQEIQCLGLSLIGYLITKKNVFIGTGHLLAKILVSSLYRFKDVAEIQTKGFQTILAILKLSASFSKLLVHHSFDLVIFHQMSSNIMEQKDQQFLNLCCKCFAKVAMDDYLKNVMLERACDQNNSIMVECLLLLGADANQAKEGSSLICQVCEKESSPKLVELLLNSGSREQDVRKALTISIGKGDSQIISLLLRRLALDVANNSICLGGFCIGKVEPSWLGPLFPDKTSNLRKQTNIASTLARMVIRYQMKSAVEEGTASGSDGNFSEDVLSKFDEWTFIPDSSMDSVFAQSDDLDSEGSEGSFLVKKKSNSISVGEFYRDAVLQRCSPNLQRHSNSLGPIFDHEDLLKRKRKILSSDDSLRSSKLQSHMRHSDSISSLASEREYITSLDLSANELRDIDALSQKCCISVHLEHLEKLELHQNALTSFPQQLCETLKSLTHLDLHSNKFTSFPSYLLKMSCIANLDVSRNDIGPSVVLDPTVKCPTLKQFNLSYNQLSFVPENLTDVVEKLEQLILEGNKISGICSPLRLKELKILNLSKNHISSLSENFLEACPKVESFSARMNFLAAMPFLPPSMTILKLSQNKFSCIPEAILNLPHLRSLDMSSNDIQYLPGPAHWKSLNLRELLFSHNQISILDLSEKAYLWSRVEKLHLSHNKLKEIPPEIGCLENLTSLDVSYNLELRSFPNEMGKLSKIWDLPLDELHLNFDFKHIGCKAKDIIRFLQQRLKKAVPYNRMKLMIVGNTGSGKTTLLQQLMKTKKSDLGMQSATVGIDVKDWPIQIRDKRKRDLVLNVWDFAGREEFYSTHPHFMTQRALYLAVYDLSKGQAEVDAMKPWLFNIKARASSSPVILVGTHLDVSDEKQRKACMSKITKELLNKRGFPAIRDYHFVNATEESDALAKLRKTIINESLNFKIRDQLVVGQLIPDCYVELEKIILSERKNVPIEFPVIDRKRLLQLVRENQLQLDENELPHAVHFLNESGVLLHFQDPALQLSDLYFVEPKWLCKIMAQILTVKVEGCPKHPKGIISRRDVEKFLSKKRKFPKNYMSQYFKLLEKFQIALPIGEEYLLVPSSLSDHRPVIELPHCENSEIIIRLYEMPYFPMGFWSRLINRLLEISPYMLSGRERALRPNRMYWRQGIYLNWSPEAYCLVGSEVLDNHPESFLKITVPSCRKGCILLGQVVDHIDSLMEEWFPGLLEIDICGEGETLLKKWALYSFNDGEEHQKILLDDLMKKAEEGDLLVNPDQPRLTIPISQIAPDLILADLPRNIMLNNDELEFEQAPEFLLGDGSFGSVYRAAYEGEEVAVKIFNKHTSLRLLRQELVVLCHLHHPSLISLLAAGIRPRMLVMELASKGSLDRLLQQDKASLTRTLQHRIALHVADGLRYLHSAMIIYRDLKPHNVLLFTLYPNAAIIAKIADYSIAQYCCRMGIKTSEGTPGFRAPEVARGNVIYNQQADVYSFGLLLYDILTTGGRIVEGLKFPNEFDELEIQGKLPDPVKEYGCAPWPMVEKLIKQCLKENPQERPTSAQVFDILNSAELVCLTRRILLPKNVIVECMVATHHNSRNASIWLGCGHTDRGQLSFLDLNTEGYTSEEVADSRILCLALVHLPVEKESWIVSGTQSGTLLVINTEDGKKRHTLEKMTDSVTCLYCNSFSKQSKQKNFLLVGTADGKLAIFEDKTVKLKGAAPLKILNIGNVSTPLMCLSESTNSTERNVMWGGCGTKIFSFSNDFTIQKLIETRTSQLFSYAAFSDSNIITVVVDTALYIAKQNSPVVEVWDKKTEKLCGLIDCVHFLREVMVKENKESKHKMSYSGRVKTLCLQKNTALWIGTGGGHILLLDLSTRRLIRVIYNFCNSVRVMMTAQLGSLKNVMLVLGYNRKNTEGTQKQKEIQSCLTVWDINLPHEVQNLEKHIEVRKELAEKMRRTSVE
Leucine-rich repeat serine/threonine-protein kinase 2 (Homo sapiens, UniProt Q5S007), sequence (Q5S007 whole entry, the tested form may be a part): as the sequence (Q5S007 whole entry G2019S, the tested form may be a part) above, with S2019G counted along it
ATP-dependent translocase ABCB1, sequence (P08183 whole entry): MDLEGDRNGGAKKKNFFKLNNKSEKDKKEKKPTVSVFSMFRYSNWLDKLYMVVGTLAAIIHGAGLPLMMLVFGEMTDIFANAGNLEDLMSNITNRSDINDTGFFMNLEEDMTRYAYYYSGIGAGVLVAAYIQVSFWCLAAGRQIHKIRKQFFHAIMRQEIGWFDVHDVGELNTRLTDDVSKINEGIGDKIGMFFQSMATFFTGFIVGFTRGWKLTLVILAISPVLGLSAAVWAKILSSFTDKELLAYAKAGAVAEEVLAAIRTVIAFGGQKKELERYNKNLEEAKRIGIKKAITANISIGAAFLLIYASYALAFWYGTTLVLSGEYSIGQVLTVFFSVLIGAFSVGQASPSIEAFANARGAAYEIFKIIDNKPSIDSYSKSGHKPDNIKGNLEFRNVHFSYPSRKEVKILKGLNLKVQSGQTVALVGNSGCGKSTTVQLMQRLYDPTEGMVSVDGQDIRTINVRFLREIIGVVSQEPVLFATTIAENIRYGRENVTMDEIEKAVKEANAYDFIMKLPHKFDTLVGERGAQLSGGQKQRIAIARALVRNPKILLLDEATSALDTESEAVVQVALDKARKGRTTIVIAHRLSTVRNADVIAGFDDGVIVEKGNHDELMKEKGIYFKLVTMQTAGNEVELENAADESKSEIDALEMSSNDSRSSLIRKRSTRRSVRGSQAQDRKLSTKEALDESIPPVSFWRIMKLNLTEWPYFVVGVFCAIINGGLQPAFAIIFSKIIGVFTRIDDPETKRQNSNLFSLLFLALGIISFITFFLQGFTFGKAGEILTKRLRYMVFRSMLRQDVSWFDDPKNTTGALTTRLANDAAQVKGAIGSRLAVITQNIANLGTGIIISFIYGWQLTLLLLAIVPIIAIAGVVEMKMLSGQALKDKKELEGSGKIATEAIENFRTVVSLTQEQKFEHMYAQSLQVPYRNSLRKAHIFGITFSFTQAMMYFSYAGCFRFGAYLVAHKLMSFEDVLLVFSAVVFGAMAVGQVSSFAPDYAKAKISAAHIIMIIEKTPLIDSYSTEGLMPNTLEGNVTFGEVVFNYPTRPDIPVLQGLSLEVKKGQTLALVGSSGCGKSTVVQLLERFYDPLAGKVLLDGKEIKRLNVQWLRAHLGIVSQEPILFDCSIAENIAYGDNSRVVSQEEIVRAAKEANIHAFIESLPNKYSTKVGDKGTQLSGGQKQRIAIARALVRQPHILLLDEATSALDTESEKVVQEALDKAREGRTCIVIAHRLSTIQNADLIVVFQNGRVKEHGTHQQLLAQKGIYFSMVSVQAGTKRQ
Macrophage colony-stimulating factor 1 receptor, sequence (P07333 whole entry): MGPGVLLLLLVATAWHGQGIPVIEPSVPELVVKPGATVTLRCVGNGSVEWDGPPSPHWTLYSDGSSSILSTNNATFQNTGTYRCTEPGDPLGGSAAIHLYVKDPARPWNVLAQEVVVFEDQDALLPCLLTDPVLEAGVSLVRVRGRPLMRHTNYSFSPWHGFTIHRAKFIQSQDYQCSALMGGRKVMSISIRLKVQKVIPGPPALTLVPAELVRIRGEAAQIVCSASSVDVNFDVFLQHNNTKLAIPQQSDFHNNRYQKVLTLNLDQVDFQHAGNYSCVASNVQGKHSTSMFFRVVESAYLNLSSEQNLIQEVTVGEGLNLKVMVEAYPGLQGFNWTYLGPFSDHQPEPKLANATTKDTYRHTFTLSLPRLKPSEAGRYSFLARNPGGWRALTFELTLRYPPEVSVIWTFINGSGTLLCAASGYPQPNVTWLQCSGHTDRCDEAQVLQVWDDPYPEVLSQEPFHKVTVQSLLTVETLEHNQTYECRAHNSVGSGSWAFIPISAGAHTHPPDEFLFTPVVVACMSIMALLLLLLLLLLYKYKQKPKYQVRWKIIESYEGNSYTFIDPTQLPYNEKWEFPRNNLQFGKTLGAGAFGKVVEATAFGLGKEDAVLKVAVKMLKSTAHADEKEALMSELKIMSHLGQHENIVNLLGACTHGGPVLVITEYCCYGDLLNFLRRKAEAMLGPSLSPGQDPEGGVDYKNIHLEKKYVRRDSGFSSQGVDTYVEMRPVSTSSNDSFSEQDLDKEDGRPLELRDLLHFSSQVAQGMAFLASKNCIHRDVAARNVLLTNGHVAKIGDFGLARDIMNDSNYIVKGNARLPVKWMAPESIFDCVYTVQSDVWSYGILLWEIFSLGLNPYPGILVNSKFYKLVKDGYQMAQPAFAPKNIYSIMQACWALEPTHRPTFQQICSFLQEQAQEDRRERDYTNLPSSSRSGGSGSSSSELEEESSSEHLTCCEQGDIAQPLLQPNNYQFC

SMILES | IC50 [1] [nM] | IC50 [2] [nM] | also measured
CCNc1c(C(N)=O)nnc2cc(-c3ccc(S(C)(=O)=O)cc3)ccc12 | 55 | – | –
CS(=O)(=O)c1ccc(-c2ccc3c(Nc4ccccc4)c(C(N)=O)cnc3c2)cc1 | – | 781 | –
CS(=O)(=O)c1ccc(-c2ccc3c(N)c(C(N)=O)nnc3c2)cc1 | 298 | – | –
NC(=O)c1nnc2cc(-c3ccncc3)ccc2c1NCCO | 264 | – | –
CNC(=O)c1nnc2cc(-c3ccc(S(C)(=O)=O)cc3)ccc2c1N[C@H](C)C1CC1 | 247 | – | –
NC(=O)c1nnc2cc(-c3ccncc3)ccc2c1NCCCO | 162 | – | –
CC(C)Nc1c(C(N)=O)nnc2cc(N3CCN(C)CC3)ccc12 | 59 | – | –
CS(=O)(=O)c1ccc(-c2ccc3c(NC4CCOC4)c(C(N)=O)nnc3c2)cc1 (racemic) | 53 | – | –
C[C@@H](Nc1c(C(N)=O)nnc2cc(-c3ccncc3)ccc12)C1CC1 | 6 | 2 | Drug uptake (Brain): Active; inhibition (INH) [6]: Active; inhibition (Mus musculus): Active; Kp at 5 min [7]: 1.5; EC50 [3]: 62 nM
CNc1c(C(N)=O)nnc2cc(-c3ccc(S(C)(=O)=O)cc3)ccc12 | 56 | – | –
CC(C)Nc1c(C(N)=O)nnc2ccc(-c3cnn(C)c3)cc12 | 425 | – | –
Cc1c(-c2ccncc2)ccc2c(NC(C)C)c(C(N)=O)nnc12 | 2510 | 3200 | –
CNC(=O)c1nnc2cc(-c3ccc(S(C)(=O)=O)cc3)ccc2c1NC(C)C | 418 | – | –

Further molecules by falling IC50 [1], results first:

IC50 [1] [nM] | IC50 [2] [nM] | SMILES | also measured
52 | 49 | CS(=O)(=O)c1ccc(-c2ccc3c(NC4CC4)c(C(N)=O)nnc3c2)cc1 | –
32 | – | CS(=O)(=O)c1ccc(-c2ccc3c(NC4CCOCC4)c(C(N)=O)nnc3c2)cc1 | –
27 | – | CS(=O)(=O)c1ccc(-c2ccc3c(NCC4CC4)c(C(N)=O)nnc3c2)cc1 | –
27 | – | CC(C)Nc1c(C(N)=O)nnc2cc(-c3ccc(S(C)(=O)=O)cc3)ccc12 | IC50 [4]: 262 nM; IC50 [5]: 12 nM; EC50 [3]: 218 nM
20 | 14 | CC(C)Nc1c(C(N)=O)nnc2cc(-c3cnsc3)ccc12 | EC50 [3]: 290 nM
18 | 12 | CC(C)Nc1c(C(N)=O)nnc2cc(-c3cn[nH]c3)ccc12 | –
12 | – | CC(C)Nc1c(C(N)=O)nnc2cc(-c3cnn(C)c3)ccc12 | –
4 | 1 | CC[C@@H](C)Nc1c(C(N)=O)nnc2cc(-c3ccc(S(C)(=O)=O)cc3)ccc12 | EC50 [3]: 73 nM
